The target of data set [1] is T1, MAP kinase p38 (Homo sapiens, UniProt O15264+Q15759+Q16539+P53778). Kind of data set: Inhibition of p38 (unknown origin) at 1 uM. It counts as protein assay.
Data set [2] has as its target Casein kinase I isoform alpha (Homo sapiens) (UniProt P48729). Kind of data set: Inhibition of CK1 alpha (unknown origin) at 1 uM.
In data set [3] the test system is Plasma. Kind of data set: fCmax in C57Bl/6J mouse plasma at 32 mg/kg, sc by LC/MS analysis. Particulars: in vivo. On the set-up: dose 32 mg/kg, route subcutaneous. It counts as ADME, organism-based. In outline: (§1)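 Male C57BL/6J mice got a single subcutaneous dose. Plasma and whole brain were taken at 0.5–24 h (n = 4 per time). Brain was homogenized in 60% isopropanol and samples quantified by LC-MS after protein precipitation. Free fraction came from 6 h equilibrium dialysis at 37 °C of plasma or brain homogenate spiked with 1 μM compound.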

In data set [4] the target is Tyrosine-protein kinase Lck (Homo sapiens) (UniProt P06239). Put plainly: Inhibition of LCK (unknown origin) at 1 uM.
Sequence of Tyrosine-protein kinase Lck (Homo sapiens) (P06239 2-509 limits assumed): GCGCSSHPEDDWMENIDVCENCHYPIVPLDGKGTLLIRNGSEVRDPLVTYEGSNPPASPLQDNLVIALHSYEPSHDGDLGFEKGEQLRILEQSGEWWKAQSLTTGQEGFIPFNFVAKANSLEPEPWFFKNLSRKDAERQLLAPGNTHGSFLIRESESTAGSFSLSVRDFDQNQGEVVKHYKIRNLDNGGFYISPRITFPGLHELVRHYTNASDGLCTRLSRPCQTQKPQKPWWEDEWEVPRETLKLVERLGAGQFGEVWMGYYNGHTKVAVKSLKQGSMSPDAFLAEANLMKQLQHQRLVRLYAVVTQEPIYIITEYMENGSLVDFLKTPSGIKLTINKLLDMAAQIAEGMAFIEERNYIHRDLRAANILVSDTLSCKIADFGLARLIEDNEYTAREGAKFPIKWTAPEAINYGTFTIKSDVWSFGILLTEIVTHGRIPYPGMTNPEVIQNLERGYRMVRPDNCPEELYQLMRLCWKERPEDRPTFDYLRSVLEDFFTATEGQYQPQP
The species entered for data set [5] is Homo sapiens. Put plainly: Inhibition of PKA alpha (unknown origin) at 1 uM.
Data set [6] concerns Brain. Put plainly: fCmax in C57Bl/6J mouse brain at 32 mg/kg, sc by LC/MS analysis. It counts as ADME, organism-based. The arrangement: dose 32 mg/kg, route subcutaneous. As to conditions: in vivo. In outline:
as §1

In data set [7] the target is T1, MAP kinase p38. Put plainly: Inhibition of p38 (unknown origin). It counts as protein assay. In outline:
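p38 IC50 determined by outside SelectScreen profiling service, ATP at Km.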

Data set [8] deals with Epidermal growth factor receptor (Homo sapiens) (UniProt P00533). Put plainly: Inhibition of EGFR (unknown origin) at 1 uM.
Sequence of Epidermal growth factor receptor (Homo sapiens) (P00533 whole entry): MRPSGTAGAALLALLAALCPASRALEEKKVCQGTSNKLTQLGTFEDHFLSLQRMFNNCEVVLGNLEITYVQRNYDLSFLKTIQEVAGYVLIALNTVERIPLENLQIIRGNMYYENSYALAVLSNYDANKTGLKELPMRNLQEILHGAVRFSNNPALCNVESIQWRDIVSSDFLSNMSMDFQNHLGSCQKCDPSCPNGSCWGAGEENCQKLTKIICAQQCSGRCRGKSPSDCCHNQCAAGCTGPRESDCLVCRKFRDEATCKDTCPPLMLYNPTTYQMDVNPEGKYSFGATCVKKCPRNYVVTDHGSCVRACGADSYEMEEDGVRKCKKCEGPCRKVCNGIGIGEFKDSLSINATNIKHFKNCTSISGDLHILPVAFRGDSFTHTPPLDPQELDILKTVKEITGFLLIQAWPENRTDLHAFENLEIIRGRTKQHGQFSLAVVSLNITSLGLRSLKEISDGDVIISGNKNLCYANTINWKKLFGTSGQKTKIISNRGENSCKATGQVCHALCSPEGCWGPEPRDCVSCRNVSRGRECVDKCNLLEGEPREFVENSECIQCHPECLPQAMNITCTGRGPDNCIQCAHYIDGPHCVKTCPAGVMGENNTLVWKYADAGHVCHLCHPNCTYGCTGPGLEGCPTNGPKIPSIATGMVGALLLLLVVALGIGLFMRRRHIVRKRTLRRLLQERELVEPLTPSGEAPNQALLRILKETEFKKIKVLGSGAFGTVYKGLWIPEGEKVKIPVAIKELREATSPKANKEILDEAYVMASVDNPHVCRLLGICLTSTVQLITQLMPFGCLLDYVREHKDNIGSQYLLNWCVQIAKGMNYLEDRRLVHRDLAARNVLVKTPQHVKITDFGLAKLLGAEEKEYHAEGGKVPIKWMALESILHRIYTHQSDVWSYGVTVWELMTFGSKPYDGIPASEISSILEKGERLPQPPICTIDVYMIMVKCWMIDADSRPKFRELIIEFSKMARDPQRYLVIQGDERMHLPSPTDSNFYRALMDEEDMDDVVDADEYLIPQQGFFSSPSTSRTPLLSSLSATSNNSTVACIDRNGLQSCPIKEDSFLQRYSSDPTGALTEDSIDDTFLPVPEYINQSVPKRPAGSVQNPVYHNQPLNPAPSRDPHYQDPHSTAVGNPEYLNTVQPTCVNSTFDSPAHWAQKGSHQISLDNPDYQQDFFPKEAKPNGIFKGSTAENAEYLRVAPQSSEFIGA
Data set [9] concerns the target Mitogen-activated protein kinase kinase kinase kinase 4 (Homo sapiens) (UniProt O95819). Put plainly: Inhibition of MAP4K4 (unknown origin) at 1 uM.
In data set [10] the target is Tyrosine-protein kinase ABL1 (Homo sapiens) (UniProt P00519). Kind of data set: Inhibition of ABL (unknown origin) at 1 uM.
For data set [11], the target named is Rho-associated protein kinase 2 (Homo sapiens) (UniProt O75116). Put plainly: Inhibition of ROCK2 (unknown origin) at 1 uM.
Data set [12] deals with JNK2/JNK3 (Homo sapiens) (UniProt P53779+P45984). Put plainly: Inhibition of JNK 2/3 (unknown origin) at 1 uM. It counts as protein assay.
In data set [13] the target is T2, Casein kinase I isoform delta (Homo sapiens, UniProt P48730). Put plainly: Inhibition of CK1 delta (unknown origin) using PLSRTLpSVASLPGL as substrate after 60 mins by microplate reader analysis.
T2 sequence (P48730 whole entry, canonical isoform): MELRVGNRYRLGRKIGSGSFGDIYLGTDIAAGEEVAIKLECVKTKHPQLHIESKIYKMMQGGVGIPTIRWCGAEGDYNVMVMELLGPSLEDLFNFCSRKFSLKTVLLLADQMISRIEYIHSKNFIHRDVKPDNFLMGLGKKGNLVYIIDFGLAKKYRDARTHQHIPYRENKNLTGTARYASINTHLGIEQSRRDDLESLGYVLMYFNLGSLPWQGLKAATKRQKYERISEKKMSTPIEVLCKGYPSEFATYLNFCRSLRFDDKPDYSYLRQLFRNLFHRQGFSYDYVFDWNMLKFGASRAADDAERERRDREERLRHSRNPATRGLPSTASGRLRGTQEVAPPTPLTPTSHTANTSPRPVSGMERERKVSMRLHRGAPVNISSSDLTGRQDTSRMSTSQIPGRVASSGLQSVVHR
Data set [14] has as its target Casein kinase I isoform epsilon (Homo sapiens, UniProt P49674). Put plainly: Inhibition of CK1 epsilon (unknown origin) using PLSRTLpSVASLPGL as substrate after 85 mins by microplate reader analysis.
The target of data set [15] is Mitogen-activated protein kinase 14 (Homo sapiens) (UniProt Q16539). Put plainly: Inhibition of MAPK14 (unknown origin) at 1 uM.
Data set [16] addresses Tyrosine-protein kinase Lyn (Homo sapiens) (UniProt P07948). Put plainly: Inhibition of LYN (unknown origin) at 1 uM.
Data set [17] deals with T2, Casein kinase I isoform delta. Kind of data set: Inhibition of human CK1 delta transfected in african green monkey cos7 cells after overnight incubation by whole cell assay. It counts as cell-based, COS-7. The method in brief: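 COS-7 cells in DMEM with 10% FBS were co-transfected by lipofection with mPER3-GFP and human CK1δ plasmids (1:11), then plated. Compounds, diluted in Opti-MEM, were tested at 11 concentrations overnight at 37 °C. Cells were fixed in 4% paraformaldehyde and Hoechst-stained, and nuclear translocation of mPER3-GFP was imaged on ArrayScan.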

The target in data set [18] is hERG (KCNH2) (Homo sapiens, UniProt Q12809). Put plainly: Displacement of [3H]dofetilide from human ERG channel at 10 uM. As to conditions: probe [3H]dofetilide. On the technique in general: Displacement assays read how much labelled ligand stays bound in the presence of the test substance.
For data set [19], the target named is T3, Voltage-gated inwardly rectifying potassium channel KCNH2 (Homo sapiens, UniProt Q12809). Kind of data set: Inhibition of human ERG channel by electrophysiological method.
T3 sequence (Q12809 whole entry): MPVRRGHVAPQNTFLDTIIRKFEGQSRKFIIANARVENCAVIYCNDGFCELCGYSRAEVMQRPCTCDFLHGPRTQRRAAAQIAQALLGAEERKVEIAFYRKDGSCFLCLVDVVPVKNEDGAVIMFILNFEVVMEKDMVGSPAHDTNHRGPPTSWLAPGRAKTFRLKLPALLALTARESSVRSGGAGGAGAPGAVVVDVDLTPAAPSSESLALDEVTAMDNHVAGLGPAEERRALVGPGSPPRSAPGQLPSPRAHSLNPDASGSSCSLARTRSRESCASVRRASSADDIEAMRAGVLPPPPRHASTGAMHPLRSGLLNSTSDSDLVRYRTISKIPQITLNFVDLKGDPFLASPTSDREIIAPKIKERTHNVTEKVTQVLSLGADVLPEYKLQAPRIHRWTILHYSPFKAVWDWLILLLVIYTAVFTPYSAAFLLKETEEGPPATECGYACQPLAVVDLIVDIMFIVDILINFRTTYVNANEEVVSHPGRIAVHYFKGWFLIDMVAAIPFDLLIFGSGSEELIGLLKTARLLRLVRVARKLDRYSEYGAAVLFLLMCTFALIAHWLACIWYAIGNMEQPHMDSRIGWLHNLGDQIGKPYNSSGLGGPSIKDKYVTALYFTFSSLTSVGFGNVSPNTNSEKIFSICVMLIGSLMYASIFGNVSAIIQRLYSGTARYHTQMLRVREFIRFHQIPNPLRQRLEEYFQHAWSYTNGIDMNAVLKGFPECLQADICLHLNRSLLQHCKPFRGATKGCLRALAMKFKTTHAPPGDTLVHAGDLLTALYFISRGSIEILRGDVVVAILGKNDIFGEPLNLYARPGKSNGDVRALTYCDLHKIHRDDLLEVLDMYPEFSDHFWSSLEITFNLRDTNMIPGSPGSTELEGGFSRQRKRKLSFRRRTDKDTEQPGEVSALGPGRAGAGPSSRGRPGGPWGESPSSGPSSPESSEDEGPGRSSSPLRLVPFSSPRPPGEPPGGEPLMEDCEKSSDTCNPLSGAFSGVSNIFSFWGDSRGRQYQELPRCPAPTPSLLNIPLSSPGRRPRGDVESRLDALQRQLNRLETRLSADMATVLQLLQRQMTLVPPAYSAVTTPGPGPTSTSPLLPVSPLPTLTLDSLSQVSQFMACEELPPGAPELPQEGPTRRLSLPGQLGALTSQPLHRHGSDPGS
In data set [20] the target is T3, Voltage-gated inwardly rectifying potassium channel KCNH2. Kind of data set: Displacement of [3H]dofetilide from human ERG channel.
Data set [21] is described as follows: Ratio of fCmax in brain to plasma of C57Bl/6J mouse. It counts as ADME, cell-free. In outline: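 Male C57BL/6J mice given a single subcutaneous dose (56 mg/kg unless noted). Plasma and whole brain were taken under isoflurane at 0.5, 1, 2, 4, 8 and 24 h (n = 4 per time point). Brain was homogenised in 4 volumes of 60% isopropanol, and samples were quantified by LC-MS after protein precipitation. Free fractions came from equilibrium dialysis of 1 μM-spiked plasma or brain homogenate (6 h, 37 °C, n = 6).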

The subject of data set [22] is Brain. Kind of data set: fCmax in C57Bl/6J mouse brain at 56 mg/kg, sc by LC/MS analysis. It counts as ADME, organism-based. On the set-up: dose 56 mg/kg, route subcutaneous. As to conditions: in vivo. The method in brief: as §1
For data set [23], the system named is hERG (KCNH2). Put plainly: Therapeutic index, ratio of EC50 for human ERG channel to fCmax in mouse plasma. Particulars: read-out: TI. It counts as cell-free.
For data set [24], the system named is Plasma. Put plainly: fCmax in C57Bl/6J mouse plasma at 56 mg/kg, sc by LC/MS analysis. The arrangement: dose 56 mg/kg, route subcutaneous. It counts as ADME, organism-based. Particulars: in vivo. In outline: as §1
The subject of data set [25] is Mus musculus. Put plainly: In vivo inhibition of CK1 delta in C57Bl/6J mouse circardian rhythm model assessed as delay in phase shift at 56 mg/kg, sc after 3 days. It counts as functional. As to conditions: route subcutaneous. The method in brief:
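Mice received 56 mg/kg subcutaneously for 3 days. Phase shift was taken as the start of the active period after dosing minus before dosing.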

The structures appear in SMILES notation.

Sequence of Casein kinase I isoform epsilon (P49674 whole entry, canonical isoform): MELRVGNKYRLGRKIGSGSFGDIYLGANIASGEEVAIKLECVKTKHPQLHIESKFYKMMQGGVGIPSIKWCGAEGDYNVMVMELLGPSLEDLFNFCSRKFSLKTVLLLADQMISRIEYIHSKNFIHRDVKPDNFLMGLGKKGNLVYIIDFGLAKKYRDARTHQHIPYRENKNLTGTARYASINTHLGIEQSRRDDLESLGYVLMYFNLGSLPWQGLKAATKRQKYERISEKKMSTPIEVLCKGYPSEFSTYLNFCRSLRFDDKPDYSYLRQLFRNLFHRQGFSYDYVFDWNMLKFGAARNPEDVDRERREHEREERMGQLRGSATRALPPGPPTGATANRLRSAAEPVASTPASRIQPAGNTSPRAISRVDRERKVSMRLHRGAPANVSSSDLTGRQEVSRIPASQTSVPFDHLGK
Sequence of Mitogen-activated protein kinase kinase kinase kinase 4 (Homo sapiens) (O95819 2-1239 limits assumed): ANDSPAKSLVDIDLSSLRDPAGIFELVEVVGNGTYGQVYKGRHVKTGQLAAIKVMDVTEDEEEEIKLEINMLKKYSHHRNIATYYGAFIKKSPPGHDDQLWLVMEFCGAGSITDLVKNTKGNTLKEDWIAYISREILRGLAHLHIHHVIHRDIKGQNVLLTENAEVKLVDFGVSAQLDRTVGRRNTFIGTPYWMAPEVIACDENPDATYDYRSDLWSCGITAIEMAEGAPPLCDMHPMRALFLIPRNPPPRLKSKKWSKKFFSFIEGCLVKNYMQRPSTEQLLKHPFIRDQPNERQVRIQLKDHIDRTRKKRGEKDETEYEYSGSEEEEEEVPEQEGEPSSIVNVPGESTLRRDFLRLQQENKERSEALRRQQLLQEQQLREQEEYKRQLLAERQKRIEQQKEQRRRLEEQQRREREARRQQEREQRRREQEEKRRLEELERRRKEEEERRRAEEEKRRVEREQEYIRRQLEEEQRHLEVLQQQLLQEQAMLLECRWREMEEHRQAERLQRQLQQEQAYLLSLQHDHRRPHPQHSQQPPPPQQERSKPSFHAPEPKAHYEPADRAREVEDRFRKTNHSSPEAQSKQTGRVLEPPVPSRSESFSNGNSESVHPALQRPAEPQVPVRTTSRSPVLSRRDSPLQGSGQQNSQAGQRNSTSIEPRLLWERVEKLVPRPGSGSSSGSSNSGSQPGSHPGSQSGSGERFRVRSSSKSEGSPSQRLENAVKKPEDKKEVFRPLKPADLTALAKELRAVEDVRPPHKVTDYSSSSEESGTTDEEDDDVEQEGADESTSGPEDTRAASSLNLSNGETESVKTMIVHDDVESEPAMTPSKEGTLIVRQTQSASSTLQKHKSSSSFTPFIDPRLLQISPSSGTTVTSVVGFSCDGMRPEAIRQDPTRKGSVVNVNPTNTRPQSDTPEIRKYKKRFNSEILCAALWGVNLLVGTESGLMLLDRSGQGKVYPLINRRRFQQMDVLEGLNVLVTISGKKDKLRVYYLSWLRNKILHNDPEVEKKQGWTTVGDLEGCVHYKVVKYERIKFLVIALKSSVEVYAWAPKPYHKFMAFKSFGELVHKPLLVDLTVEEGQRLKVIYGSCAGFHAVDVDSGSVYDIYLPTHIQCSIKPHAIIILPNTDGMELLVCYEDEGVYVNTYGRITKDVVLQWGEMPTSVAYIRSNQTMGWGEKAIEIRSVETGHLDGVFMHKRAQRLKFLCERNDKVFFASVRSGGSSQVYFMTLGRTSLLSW

One may read the inhibition as how much of the control response was suppressed. Broadly, the IC50 is the concentration that gives 50% inhibition. Regarding `Nc1nccc(-c2c(-c3ccc(F)cc3)ncn2C2CCCCC2)n1`, the inhibition in [1], in [2], in data set [4], in [5], in [8] and in data set [9] was above 50% throughout. Moreover, the fCmax in [3] came out at 0.752 µM; in data set [6] it was 0.241 µM. Also, the half-inhibitory concentration (IC50) in [7] was 39.2 nM.

In the case of `Cn1cc(-c2ccncc2)c(-c2ccc(F)cc2)n1`, the inhibition in data set [1] was 85%; in [10], 61%; in data set [11], 52%; in data set [12] it was 48%; in [15], 55%; in data set [8] it was 80%. Besides, the inhibition in data set [16] turned out to be 70.5%; in [9] it was 66%. For the same compound, the IC50 came to 48.1 nM in data set [13], 305 nM in data set [14], 126 nM in data set [7] and 545 nM in data set [17].

In turn, `Cn1cc(-c2ccnc(CO)c2)c(-c2ccc(F)cc2)n1` registered an inhibition in data set [1] of 42%. The compound also yielded an inhibition at 10 µM in data set [18] of 6%. Also, the IC50 in data set [13] was found to be 14.2 nM; in [14] it was 81.6 nM; in data set [17] it was 237 nM.

Turning to `Cn1cc(-c2ccnc3c2OCCNC3)c(-c2ccc(F)cc2)n1`, the IC50 is 25700 nM in data set [19]; above 79600 nM in data set [20]; 27 nM in data set [14]; 654 nM in [7]; 39 nM in data set [17]. Also, in data set [21], the Kp uu came out at 0.33. The results for the fCmax in data set [22] and in data set [24] were 2.97 µM and 8.82 µM, respectively. The selectivity ratio in data set [23] was found to be 3. Moreover, the Time in [25] stood at 175 min.

On to `Cn1cc(-c2ccnc(C3COCCN3)c2)c(-c2ccc(F)cc2)n1` (single isomer, unassigned; (-)), for which the IC50 in [19] is 4430 nM; in [20], 25900 nM; in [13], 5.3 nM; in data set [14], 28.2 nM; in data set [7], above 1000 nM; in data set [17], 90 nM. Besides, the fCmax in data set [22] was found to be 3.7 µM; in data set [24], 1.95 µM.

As for `CNCc1cc(-c2cn(C)nc2-c2ccc(F)cc2)ccn1`, the fCmax came out at 7.53 µM in [22] and 9.66 µM in [24]. In addition, the IC50 in [13] was determined as 12.9 nM; in [14] it was 67.2 nM; in [7] it was 3040 nM; in [17] it was 63.8 nM.

The values above are taken from ChEMBL document CHEMBL2417378, “Ligand-protein interactions of selective casein kinase 1δ inhibitors” (J Med Chem, 2013).
